Test results taken from ChEMBL document CHEMBL1121685, “Development of new mitomycin C and porfiromycin analogues” (J Med Chem, 1981).

Assays:
Mus musculus [1] = experiment: Effect of compound on total white blood cell count in BDG1 male mice, after intraperitoneal administration at a dose of 1.3 mg/kg on day 5; assay type: functional
Outline: (§1)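 BDG₁ male mice received a single ip dose on day 0. The dose series topped out at the LD₅₀ level, or at twice the optimal dose for some agents. Total white blood cell count was taken on days 3, 5 and 7 and expressed as % change from untreated controls. Significance was set at p ≤ 0.05 or p ≤ 0.01.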

Mus musculus [2] = experiment: Effect of compound on total white blood cell count in BDG1 male mice, after intraperitoneal administration at a dose of 1.3 mg/kg on day 7; assay type: functional; outline: as §1
Mus musculus [3] = experiment: Effect of compound on total white blood cell count in BDG1 male mice, after intraperitoneal administration at a dose of 1.3 mg/kg on day 3; assay type: functional; outline: as §1
Mus musculus [4] = experiment: Effect of compound on total white blood cell count in BDG1 male mice, after intraperitoneal administration at a dose of 1.7 mg/kg on day 3; assay type: functional; outline: as §1
Mus musculus [5] = experiment: Effect of compound on total white blood cell count in BDG1 male mice, after intraperitoneal administration at a dose of 1.7 mg/kg on day 5; assay type: functional; outline: as §1
Mus musculus [6] = experiment: Effect of compound on total white blood cell count in BDG1 male mice, after intraperitoneal administration at a dose of 1.7 mg/kg on day 7; assay type: functional; outline: as §1
Mus musculus [7] = species on record: Mus musculus; experiment: Degree of leukopenia produced by compound is assessed form Percent change in white cells on days 5; assay type: functional; outline: as §1
Mus musculus [8] = experiment: Effect of compound on total white blood cell count in BDG1 male mice, after intraperitoneal administration at a dose of 0.96 mg/kg on day 3; assay type: functional; outline: as §1
Mus musculus [9] = experiment: Effect of compound on total white blood cell count in BDG1 male mice, after intraperitoneal administration at a dose of 0.96 mg/kg on day 5; assay type: functional; outline: as §1
Mus musculus [10] = experiment: Effect of compound on total white blood cell count in BDG1 male mice, after intraperitoneal administration at a dose of 0.96 mg/kg on day 7; assay type: functional; outline: as §1
Mus musculus [11] = species on record: Mus musculus; experiment: Half-wave potential produced by the compound at their optimal dose; assay type: functional; parameters: unit not given here
Mus musculus [12] = experiment: Minimum effective dose that show activity against P-388 murine leukemia cells in CDF1 female mice, after intraperitoneal administration (optimal dose is 3.2 mg/kg); assay type: functional; conditions: P388, ip, read-out: MED
Outline: (§2)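 10⁶ P-388 ascites cells implanted ip in CDF₁ female mice. Six mice per dose, 10 saline-injected controls, and a concurrent mitomycin C reference group. %T/C = median survival time of treated/control × 100. MED is the lowest dose giving %T/C > 125. Therapeutic ratio = optimal dose/MED.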

Mus musculus [13] = experiment: Antitumor activity against P-388 murine leukemia cells in CDF1 female mice after intraperitoneal administration at the specified optimal dose of 3.2 mg/kg; assay type: functional
[14] = Therapeutic ratio is expressed as ratio of optimal dose and minimum effective dose; assay type: ADME; conditions: mouse; read-out: TR; outline: as §2
Mus musculus [15] = experiment: Effect of compound on total white blood cell count in BDG1 male mice, after intraperitoneal administration at a dose of 12.57 mg/kg on day 5; assay type: functional; outline: as §1
Mus musculus [16] = experiment: Effect of compound on total white blood cell count in BDG1 male mice, after intraperitoneal administration at a dose of 12.57 mg/kg on day 7; assay type: functional; outline: as §1
Mus musculus [17] = experiment: Effect of compound on total white blood cell count in BDG1 male mice, after intraperitoneal administration at a dose of 12.57 mg/kg on day 3; assay type: functional; outline: as §1
Mus musculus [18] = experiment: Effect of compound on total white blood cell count in BDG1 male mice, after intraperitoneal administration at a dose of 17 mg/kg on day 3; assay type: functional
Outline: (§3)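 Single ip dose given on day 0 to BDG1 male mice over a descending dose series. Total white blood cell count is expressed as % change from untreated control on days 3, 5 and 7. Significance is flagged at p ≤ 0.05 and p ≤ 0.01.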

Mus musculus [19] = experiment: Effect of compound on total white blood cell count in BDG1 male mice, after intraperitoneal administration at a dose of 17 mg/kg on day 5; assay type: functional; outline: as §3
Mus musculus [20] = experiment: Effect of compound on total white blood cell count in BDG1 male mice, after intraperitoneal administration at a dose of 17 mg/kg on day 7; assay type: functional; outline: as §3
Mus musculus [21] = experiment: Effect of compound on total white blood cell count in BDG1 male mice, after intraperitoneal administration at a dose of 9.56 mg/kg on day 3; assay type: functional
Outline: (§4)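 Single ip dose given on day 0 to BDG₁ male mice. Total white blood cell count measured on days 3, 5 and 7, expressed as % change from control. Highest dose was at the LD₅₀, or at twice the optimal dose where so footnoted. Significance reported at p ≤ 0.05 and p ≤ 0.01. D marks death of one or more mice.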

Mus musculus [22] = experiment: Effect of compound on total white blood cell count in BDG1 male mice, after intraperitoneal administration at a dose of 9.56 mg/kg on day 5; assay type: functional; outline: as §4
Mus musculus [23] = experiment: Effect of compound on total white blood cell count in BDG1 male mice, after intraperitoneal administration at a dose of 9.56 mg/kg on day 7; assay type: functional; outline: as §4
Mus musculus [24] = experiment: Minimum effective dose that show activity against P-388 murine leukemia cells in CDF1 female mice, after intraperitoneal administration (optimal dose is 12.8 mg/kg); assay type: functional; conditions: P388, ip, read-out: MED; outline: as §2
Mus musculus [25] = experiment: Antitumor activity against P-388 murine leukemia cells in CDF1 female mice after intraperitoneal administration at the specified optimal dose of 12.8 mg/kg; assay type: functional
Mus musculus [26] = experiment: Effect of compound on total white blood cell count in BDG1 male mice, after intraperitoneal administration at a dose of 25.6 mg/kg on day 5; assay type: functional; outline: as §3
Mus musculus [27] = experiment: Effect of compound on total white blood cell count in BDG1 male mice, after intraperitoneal administration at a dose of 25.6 mg/kg on day 7; assay type: functional; outline: as §3
Mus musculus [28] = experiment: Effect of compound on total white blood cell count in BDG1 male mice, after intraperitoneal administration at a dose of 25.6 mg/kg on day 3; assay type: functional; outline: as §3
Mus musculus [29] = experiment: Effect of compound on total white blood cell count in BDG1 male mice, after intraperitoneal administration at a dose of 51.2 mg/kg on day 3 (highest dose was twice the optimal dose); assay type: functional; outline: as §4
Mus musculus [30] = experiment: Effect of compound on total white blood cell count in BDG1 male mice, after intraperitoneal administration at a dose of 51.2 mg/kg on day 5 (highest dose was twice the optimal dose); assay type: functional; outline: as §4
Mus musculus [31] = experiment: Minimum effective dose that show activity against P-388 murine leukemia cells in CDF1 female mice, after intraperitoneal administration (optimal dose is 25.6 mg/kg); assay type: functional; conditions: P388, ip, read-out: MED; outline: as §2
Mus musculus [32] = experiment: Number of tumored survivors, 45 days after administration of compound at a dose of 16 mg/kg/day in mice; assay type: functional
Mus musculus [33] = experiment: Activity of compound dose of 16 mg/kg/day against Murine B-16 Melanocarcinoma in mice; assay type: functional
Mus musculus [34] = experiment: Activity of compound dose of 4 mg/kg/day against Murine B-16 Melanocarcinoma in mice; assay type: functional
Mus musculus [35] = experiment: Activity of compound dose of 8 mg/kg/day against Murine B-16 Melanocarcinoma in mice; assay type: functional
Mus musculus [36] = experiment: Antitumor activity against P-388 murine leukemia cells in CDF1 female mice after intraperitoneal administration at the specified optimal dose of 25.6 mg/kg; assay type: functional
Mus musculus [37] = experiment: Activity of compound dose of 0.5 mg/kg/day against Murine B-16 Melanocarcinoma in mice; assay type: functional
Mus musculus [38] = experiment: Activity of compound dose of 1 mg/kg/day against Murine B-16 Melanocarcinoma in mice; assay type: functional
Mus musculus [39] = experiment: Number of cured survivors, 45 days after administration of compound at a dose of 16 mg/kg/day in mice; assay type: functional
Mus musculus [40] = experiment: Number of cured survivors, 45 days after administration of compound at a dose of 4 mg/kg/day in mice; assay type: functional
Mus musculus [41] = experiment: Activity of compound dose of 2 mg/kg/day against Murine B-16 Melanocarcinoma in mice; assay type: functional

COC1=C(C)C(=O)C2=C(C1=O)[C@@H](COC(N)=O)[C@@]1(OC)[C@H]3N[C@H]3CN21 [MITOMYCIN A]
Change (Mus musculus [1]): -15% | Change (Mus musculus [2]): -9% | Change (Mus musculus [3]): -12% | Change (Mus musculus [4]): -28% | Change (Mus musculus [5]): -24% | Change (Mus musculus [6]): 5% | Change (Mus musculus [7]): -2% | Change (Mus musculus [8]): -11% | Change (Mus musculus [9]): -25% | Change (Mus musculus [10]): 4% | E1/2 (Mus musculus [11]): -0.21 | minimal effective dose (Mus musculus [12]): 0.05 mg/kg | T/C (Mus musculus [13]): 180% | selectivity ratio [14]: 64

C#CCNC1=C(C)C(=O)C2=C(C1=O)[C@H](COC(N)=O)C1(OC)[C@@H]3N[C@@H]3CN21 (stereo partly specified)
Change (Mus musculus [15]): -69% | Change (Mus musculus [16]): -52% | Change (Mus musculus [17]): -68% | Change (Mus musculus [18]): -80% | Change (Mus musculus [19]): -75% | Change (Mus musculus [20]): -73% | E1/2 (Mus musculus [11]): -0.41 | Change (Mus musculus [21]): -59% | Change (Mus musculus [22]): -56% | Change (Mus musculus [23]): -28% | minimal effective dose (Mus musculus [24]): 0.2 mg/kg | T/C (Mus musculus [25]): 358% | selectivity ratio [14]: 64

C=C(C)CNC1=C(C)C(=O)C2=C(C1=O)[C@H](COC(N)=O)C1(OC)[C@@H]3N[C@@H]3CN21 (stereo partly specified)
Change (Mus musculus [7]): -59% | E1/2 (Mus musculus [11]): -0.41 | Change (Mus musculus [26]): -68% | Change (Mus musculus [27]): -34% | Change (Mus musculus [28]): -60% | Change (Mus musculus [29]): -60% | Change (Mus musculus [30]): -25% | minimal effective dose (Mus musculus [31]): 1.6 mg/kg | Survivors (Mus musculus [32]): 1 | T/C (Mus musculus [33]): 226% | T/C (Mus musculus [34]): 160% | T/C (Mus musculus [35]): 186% | T/C (Mus musculus [36]): 245% | T/C (Mus musculus [37]): 122% | T/C (Mus musculus [38]): 131% | Survivors (Mus musculus [39]): 3 | Survivors (Mus musculus [40]): 1 | T/C (Mus musculus [41]): 146% | selectivity ratio [14]: 16
